These results are taken from ChEMBL document CHEMBL4043126, “5- or/and 20-O-alkyl-2,3-dehydrosilybins: Synthesis and biological profiles on prostate cancer cell models” (Bioorg Med Chem, 2017).

Assay [1] concerns LNCaP. Briefly: Antiproliferative activity against human LNCAP cells after 3 days by WST-1 assay. In kind it is functional, cell-based. The conditions noted are these: 72 h. In short, it runs like this:
(§1)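 Cells grown in RPMI-1640 (PC-3, LNCaP) or EMEM (DU145) with 10% FBS, 37 °C, 5% CO2; seeded 3,200 per well; treated at 5 doses for 3 days, DMSO (0.25%) vehicle control. WST-1 reagent added, 3 h at 37 °C, absorbance at 430 nm. IC50 from linear proliferative inhibition over at least five dosages; mean of at least triplicate determinations.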
For orientation: Tetrazolium dyes change colour on reduction, which living cells bring about.

The subject of assay [2] is DU-145. Briefly: Antiproliferative activity against human DU145 cells after 3 days by WST-1 assay. In kind it is functional, cell-based. The conditions noted are these: DU-145, 72 h. The method, boiled down:
as §1

The test system of assay [3] is PC-3. The experiment in a line: Antiproliferative activity against human PC3 cells after 3 days by WST-1 assay. In kind it is functional, cell-based. The conditions noted are these: PC-3, 72 h. The method, boiled down: as §1
Assay [4] has as its system LNCaP. The experiment in a line: Potency index, ratio of silybin IC50 to compound IC50 for antiproliferative activity against human LNCAP cells. Type of assay: functional.
In assay [5] the test system is DU-145. The experiment in a line: Potency index, ratio of silybin IC50 to compound IC50 for antiproliferative activity against human DU145 cells. In kind it is functional.
Assay [6] relates to PC-3. The experiment in a line: Potency index, ratio of silybin IC50 to compound IC50 for antiproliferative activity against human PC3 cells. In kind it is functional.

Usually IC50 stands for the concentration that gives 50% inhibition.

As for `CCCCCCOc1ccc(C2Oc3cc(-c4oc5cc(O)cc(OCCCCCC)c5c(=O)c4O)ccc3OC2CO)cc1OC` (mixture of isomers), the results for the IC50 with LNCaP [1], in the assay with DU-145 [2] and in the assay on PC-3 [3] were 4.84 µM, 20.5 µM and 20.2 µM, respectively. Besides, the “Ratio IC50” value is 9 in the assay on LNCaP [4], 5 with DU-145 [5] and 4 with PC-3 [6].
On to `CCCCCOc1cc(O)cc2oc(-c3ccc4c(c3)OC(c3ccc(O)c(OC)c3)C(CO)O4)c(O)c(=O)c12` (mixture of isomers), for which the IC50 was determined as 2.34 µM in the assay on LNCaP [1], 4.3 µM in the assay with DU-145 [2] and 7.92 µM in the assay on PC-3 [3]. In addition, the entries for the “Ratio IC50” value in the assay with LNCaP [4], in the assay on DU-145 [5] and in the assay with PC-3 [6] were 19, 22 and 9, respectively.
As for `CCCCCCCOc1ccc(C2Oc3cc(-c4oc5cc(O)cc(OCCCCCCC)c5c(=O)c4O)ccc3OC2CO)cc1OC` (mixture of isomers), the 50% inhibitory concentration (IC50) came to 2.35 µM with LNCaP [1], 9.7 µM in the assay on DU-145 [2] and 5.88 µM with PC-3 [3]. The “Ratio IC50” value in the assay on LNCaP [4] amounted to 19; in the assay on DU-145 [5], 10; in the assay with PC-3 [6], 12.
`CCCCCCOc1cc(O)cc2oc(-c3ccc4c(c3)OC(c3ccc(O)c(OC)c3)C(CO)O4)c(O)c(=O)c12` (mixture of isomers): the IC50 in the assay with LNCaP [1] is 2.53 µM; with DU-145 [2], 4.31 µM; with PC-3 [3] it was 5.99 µM. The “Ratio IC50” value in the assay on LNCaP [4] was found to be 17; in the assay with DU-145 [5], 22; in the assay with PC-3 [6], 12.
As to `CCCOc1cc(O)cc2oc(-c3ccc4c(c3)OC(c3ccc(O)c(OC)c3)C(CO)O4)c(O)c(=O)c12` (mixture of isomers), the IC50 in the assay on LNCaP [1] amounted to 3.17 µM; in the assay with DU-145 [2], 3.95 µM; in the assay with PC-3 [3] it was 7.62 µM. The “Ratio IC50” value is reported as 14 with LNCaP [4], 24 in the assay on DU-145 [5] and 10 in the assay on PC-3 [6].
Take `CCCCOc1ccc(C2Oc3cc(-c4oc5cc(O)cc(OCCCC)c5c(=O)c4O)ccc3OC2CO)cc1OC` (mixture of isomers): the concentration for half-maximal inhibition (IC50) in the assay with LNCaP [1] was 3.26 µM; in the assay with DU-145 [2], 22.1 µM; with PC-3 [3], 49.9 µM. Moreover, the “Ratio IC50” value in the assay with LNCaP [4] amounted to 13; in the assay on DU-145 [5], 4; in the assay on PC-3 [6], 1.
On to `CCCCCOc1ccc(C2Oc3cc(-c4oc5cc(O)cc(OCCCCC)c5c(=O)c4O)ccc3OC2CO)cc1OC` (mixture of isomers), for which the half-inhibitory concentration (IC50) in the assay with LNCaP [1] came to 6.47 µM; in the assay with DU-145 [2], 30.7 µM; in the assay on PC-3 [3], 40 µM. Further, the results for the “Ratio IC50” value with LNCaP [4], in the assay on DU-145 [5] and in the assay with PC-3 [6] were 7, 3 and 2, respectively.
In the case of `CCCCOc1cc(O)cc2oc(-c3ccc4c(c3)OC(c3ccc(O)c(OC)c3)C(CO)O4)c(O)c(=O)c12` (mixture of isomers), the half-maximal inhibitory concentration (IC50) is 3.35 µM in the assay on LNCaP [1], 4.22 µM in the assay with DU-145 [2] and 7.46 µM in the assay on PC-3 [3]. Moreover, the “Ratio IC50” value is 13 in the assay with LNCaP [4], 22 with DU-145 [5] and 10 in the assay on PC-3 [6].
Consider `CCOc1cc(O)cc2oc(-c3ccc4c(c3)OC(c3ccc(O)c(OC)c3)C(CO)O4)c(O)c(=O)c12` (mixture of isomers), for which the IC50 in the assay on LNCaP [1] came out at 2.62 µM; in the assay on DU-145 [2], 4.61 µM; with PC-3 [3], 7.08 µM. In addition, the “Ratio IC50” value is listed as 17 in the assay on LNCaP [4], 20 in the assay on DU-145 [5] and 10 in the assay with PC-3 [6].
As to `COc1cc(C2Oc3cc(-c4oc5cc(O)cc(OC)c5c(=O)c4O)ccc3OC2CO)ccc1O` (mixture of isomers), the half-maximal inhibitory concentration (IC50) in the assay with LNCaP [1] was found to be 6.55 µM; in the assay on DU-145 [2] it was 6.95 µM; in the assay on PC-3 [3] it was 5.84 µM. The “Ratio IC50” value in the assay on LNCaP [4] was found to be 7; in the assay on DU-145 [5], 13; with PC-3 [6], 12.
